This is an account of results in PMC6315297 (AIDS (London, England), 2013).

The assay concerns the target HLA-A*68:02 (Homo sapiens, UniProt P04439, A269V/D140Y/D185E/E176V/E277Q/E87N/F33Y/G231S/I121R/I166T/I218V/L180W/L300P/L318F/N151K/P208A/P217A/Q86R/R138H/R169H/S129P/T345S/V36M). Kind of assay: HLA peptide binding assay. The procedure, abridged:
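Recombinant biotinylated HLA-A*68:02 heavy chain diluted to 2 nM in a mix of 30 nM β2m and peptide, folded 48 h at 18°C. Folded complexes detected by AlphaScreen with streptavidin donor beads and acceptor beads carrying the conformation-dependent anti-HLA-I antibody W6/32. Beads at final 5 μg/mL, incubated overnight at 18°C. Plates equilibrated to reader temperature 1 h before reading.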

Peptide text beside a SMILES is read from it.

The Kd is the free concentration of one partner at which half of the binding sites on the other are occupied at equilibrium, for simple one-to-one binding. High values mean weaker binding, low ones tighter binding. In turn, `CC(C)[C@H](NC(=O)[C@H](Cc1ccc(O)cc1)NC(=O)[C@H](Cc1ccccc1)NC(=O)[C@@H](NC(=O)[C@@H](N)CCC(=O)O)[C@@H](C)O)C(=O)N[C@@H](CC(=O)O)C(=O)NCC(=O)N[C@@H](C)C(=O)O` [ETFYVDGA] (H-ETFYVDGA-OH) came in with a Kd of 2 nM. In other words, the single-digit nanomolar range.
